Data: ChEMBL document CHEMBL4433205, “Dual Pharmacophores Explored via Structure-Activity Relationship (SAR) Matrix: Insights into Potent, Bifunctional Opioid Ligand Design” (J Med Chem, 2019)
Activity calls are given as the source filed them.

Target: T1, Mu-type opioid receptor (Rattus norvegicus, UniProt P33535)
Experiment: Agonist activity at rat mu opioid receptor expressed in rat C6 cell membranes assessed as stimulation of [35S]GTPgammaS binding measured after 1 hr
Format: functional
Details: not given
Method in brief: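 Membranes (10–20 μg protein/tube) from stably transfected cells incubated 1 h at 25°C in 50 mM Tris-HCl, 100 mM NaCl, 5 mM MgCl2, pH 7.4, with 0.1 nM [35S]-GTPγS, 30 μM GDP and varying test concentrations; filtration, scintillation counting.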

T1 sequence (P33535 whole entry): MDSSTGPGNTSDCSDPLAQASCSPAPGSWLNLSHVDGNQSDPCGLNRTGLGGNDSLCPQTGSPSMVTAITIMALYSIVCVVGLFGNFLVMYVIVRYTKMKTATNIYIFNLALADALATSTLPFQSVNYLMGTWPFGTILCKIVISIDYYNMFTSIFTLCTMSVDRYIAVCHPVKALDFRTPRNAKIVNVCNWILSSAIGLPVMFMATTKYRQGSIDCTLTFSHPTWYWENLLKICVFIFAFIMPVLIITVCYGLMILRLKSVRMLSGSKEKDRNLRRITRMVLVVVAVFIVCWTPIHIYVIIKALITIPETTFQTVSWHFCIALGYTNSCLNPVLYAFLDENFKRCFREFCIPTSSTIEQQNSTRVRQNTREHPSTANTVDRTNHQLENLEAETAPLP

| Compound | EC50 [nM] |
| --- | --- |
| CC(=O)N1CC[C@@H](NC(=O)[C@@H](N)Cc2c(C)cc(O)cc2C)c2cc(CN3CCc4ccccc4C3)ccc21.O=C(O)C(F)(F)F | 6 |
| Cc1cc(O)cc(C)c1C[C@H](N)C(=O)N[C@@H]1CCN(S(C)(=O)=O)c2ccc(CN3CCc4ccccc4C3)cc21.O=C(O)C(F)(F)F | 0.12 |

Target: T2, Delta-type opioid receptor (Rattus norvegicus, UniProt P33533)
T2 sequence (P33533 whole entry): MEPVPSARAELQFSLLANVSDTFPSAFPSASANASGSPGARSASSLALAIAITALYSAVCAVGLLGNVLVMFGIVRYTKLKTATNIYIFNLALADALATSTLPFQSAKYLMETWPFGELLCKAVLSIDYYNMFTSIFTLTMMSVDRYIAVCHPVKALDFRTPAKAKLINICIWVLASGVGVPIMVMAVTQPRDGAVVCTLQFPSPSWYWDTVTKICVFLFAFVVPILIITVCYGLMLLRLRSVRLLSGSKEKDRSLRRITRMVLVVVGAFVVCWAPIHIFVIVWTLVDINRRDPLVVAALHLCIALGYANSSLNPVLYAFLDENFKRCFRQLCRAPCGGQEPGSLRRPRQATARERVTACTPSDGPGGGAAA
Experiment: Displacement of [3H]diprenorphine from rat delta opioid receptor expressed in rat C6 cell membranes measured after 1 hr by liquid scintillation counting method
Details: not given

| Compound | Ki [nM] |
| --- | --- |
| CC(=O)N1CC[C@@H](NC(=O)[C@@H](N)Cc2c(C)cc(O)cc2C)c2cc(CN3CCc4ccccc4C3)ccc21.O=C(O)C(F)(F)F | 0.89 |
| Cc1cc(O)cc(C)c1C[C@H](N)C(=O)N[C@@H]1CCN(S(C)(=O)=O)c2ccc(CN3CCc4ccccc4C3)cc21.O=C(O)C(F)(F)F | 0.98 |

Target: Mu-type opioid receptor (Rattus norvegicus) (UniProt P33535)
Sequence (P33535 whole entry): as the sequence (P33535 whole entry) above
Experiment: Agonist activity at rat mu opioid receptor expressed in rat C6 glioma cell membranes assessed as stimulation of [35S]GTPgammaS binding measured after 1 hr relative to DAMGO
Format: functional
Details: not given

| Compound | Efficacy [%] |
| --- | --- |
| CC(=O)N1CC[C@@H](NC(=O)[C@@H](N)Cc2c(C)cc(O)cc2C)c2cc(CN3CCc4ccccc4C3)ccc21.O=C(O)C(F)(F)F | 96 |
| Cc1cc(O)cc(C)c1C[C@H](N)C(=O)N[C@@H]1CCN(S(C)(=O)=O)c2ccc(CN3CCc4ccccc4C3)cc21.O=C(O)C(F)(F)F | 114 |

Target: Delta-type opioid receptor (Rattus norvegicus) (UniProt P33533)
Sequence (P33533 whole entry): as the sequence (P33533 whole entry) above
Experiment: Antagonist activity at rat delta opioid receptor expressed in rat C6 cell membranes assessed as inhibition of SNC80-induced [35S] GTPgammaS binding measured after 1 hr
Format: functional
Details: not given
Method in brief: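 Membranes from rat C6 glioma cells stably expressing rat DOR; [35S]-GTPγS (0.1 nM) binding stimulated by SNC80 concentration–response, alone or with test compound at 1 μM, 1 h at 25°C in 50 mM Tris-HCl, 100 mM NaCl, 5 mM MgCl2, pH 7.4, with 30 μM GDP; filtration and scintillation counting.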

| Compound | Ke [nM] |
| --- | --- |
| Cc1cc(O)cc(C)c1C[C@H](N)C(=O)N[C@@H]1CCN(S(C)(=O)=O)c2ccc(CN3CCc4ccccc4C3)cc21.O=C(O)C(F)(F)F | 0.85 |

Target: T2, Delta-type opioid receptor
Experiment: Agonist activity at rat delta opioid receptor expressed in rat C6 cell membranes assessed as stimulation of [35S]GTPgammaS binding measured after 1 hr
Format: functional
Details: c6

| Compound | EC50 |
| --- | --- |
| CC(=O)N1CC[C@@H](NC(=O)[C@@H](N)Cc2c(C)cc(O)cc2C)c2cc(CN3CCc4ccccc4C3)ccc21.O=C(O)C(F)(F)F | Not Active |
| Cc1cc(O)cc(C)c1C[C@H](N)C(=O)N[C@@H]1CCN(S(C)(=O)=O)c2ccc(CN3CCc4ccccc4C3)cc21.O=C(O)C(F)(F)F | Not Active |

Target: Delta-type opioid receptor (Rattus norvegicus) (UniProt P33533)
Experiment: Agonist activity at rat delta opioid receptor expressed in C6 cell membranes assessed as stimulation of [35S]GTPgammaS binding at 1 uM incubated for 1 hr relative to SNC80
Format: functional
Details: not given
Method in brief: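 Rat DOR in C6 glioma membranes, [35S]-GTPγS binding (0.1 nM, 30 μM GDP, 1 h, 25°C). SNC80 concentration–response run alone and with 1 μM test compound present; stimulation expressed relative to SNC80. Ke = compound concentration/(EC50 shift − 1). Mean of ≥3 assays in duplicate.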

| Compound | Activity [%] |
| --- | --- |
| Cc1cc(O)cc(C)c1C[C@H](N)C(=O)N[C@@H]1CCN(S(C)(=O)=O)c2ccc(CN3CCc4ccccc4C3)cc21.O=C(O)C(F)(F)F | 100 |

Target: T3, Kappa-type opioid receptor (Homo sapiens, UniProt P41145)
T3 sequence (P41145 whole entry): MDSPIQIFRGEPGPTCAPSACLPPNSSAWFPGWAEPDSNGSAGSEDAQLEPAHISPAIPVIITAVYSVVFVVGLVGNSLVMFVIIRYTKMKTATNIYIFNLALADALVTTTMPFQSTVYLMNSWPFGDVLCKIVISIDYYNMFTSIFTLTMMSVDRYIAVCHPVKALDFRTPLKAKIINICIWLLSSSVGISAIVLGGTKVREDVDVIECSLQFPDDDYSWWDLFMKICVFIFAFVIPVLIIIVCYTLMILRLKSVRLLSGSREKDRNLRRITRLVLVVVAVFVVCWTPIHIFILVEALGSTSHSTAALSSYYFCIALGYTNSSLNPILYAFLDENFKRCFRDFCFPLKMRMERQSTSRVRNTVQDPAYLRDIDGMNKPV
Experiment: Agonist activity at human kappa opioid receptor expressed in CHO cell membranes assessed as stimulation of [35S]GTPgammaS binding to G protein incubated for 1 hr relative to U69,593
Format: functional
Details: not given

| Compound | Efficacy [%] |
| --- | --- |
| CC(=O)N1CC[C@@H](NC(=O)[C@@H](N)Cc2c(C)cc(O)cc2C)c2cc(CN3CCc4ccccc4C3)ccc21.O=C(O)C(F)(F)F | 41 |
| Cc1cc(O)cc(C)c1C[C@H](N)C(=O)N[C@@H]1CCN(S(C)(=O)=O)c2ccc(CN3CCc4ccccc4C3)cc21.O=C(O)C(F)(F)F | 51 |

Target: T1, Mu-type opioid receptor
Experiment: Displacement of [3H]diprenorphine from rat mu opioid receptor expressed in rat C6 cell membranes measured after 1 hr by liquid scintillation counting method
Details: not given
Method in brief: (§1)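 Competition with 0.2 nM [3H]-diprenorphine on membranes (20 μg protein/tube) from stably transfected cells in 50 mM Tris-HCl pH 7.4, 1 h at room temperature with shaking; GF/C filtration, three washes, scintillation counting. Nonspecific binding defined with 10 μM naloxone.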

| Compound | Ki [nM] |
| --- | --- |
| CC(=O)N1CC[C@@H](NC(=O)[C@@H](N)Cc2c(C)cc(O)cc2C)c2cc(CN3CCc4ccccc4C3)ccc21.O=C(O)C(F)(F)F | 0.19 |
| Cc1cc(O)cc(C)c1C[C@H](N)C(=O)N[C@@H]1CCN(S(C)(=O)=O)c2ccc(CN3CCc4ccccc4C3)cc21.O=C(O)C(F)(F)F | 0.11 |

Test system: Mus musculus
Experiment: Antinociceptive activity in C57BL/6 mouse assessed as increase in latency to tail withdrawal up to 10 mg/kg, ip administered at 30 mins interval measured during compound dosing by warm water tail withdrawal assay relative to control
Format: functional
Details: not given
Method in brief: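 Male C57BL/6 mice, 20–30 g, 8–16 weeks. Saline ip, baseline latency 30 min later; then cumulative ip doses 1, 3.2, 10 mg/kg in 5% DMSO/saline at 30 min intervals, latency read 30 min after each. Tail tip (2–3 cm) in 50°C water, 20 s cutoff; expressed as % MPE (MPE = 20 s).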

| Compound | MPE [%] |
| --- | --- |
| CC(=O)N1CC[C@@H](NC(=O)[C@@H](N)Cc2c(C)cc(O)cc2C)c2cc(CN3CCc4ccccc4C3)ccc21.O=C(O)C(F)(F)F | 100 |
| Cc1cc(O)cc(C)c1C[C@H](N)C(=O)N[C@@H]1CCN(S(C)(=O)=O)c2ccc(CN3CCc4ccccc4C3)cc21.O=C(O)C(F)(F)F | 100 |

Target: Delta-type opioid receptor (Rattus norvegicus) (UniProt P33533)
Experiment: Agonist activity at rat delta opioid receptor expressed in rat C6 cell membranes assessed as stimulation of [35S]GTPgammaS binding incubated for 1 hr relative to DPDPE
Format: functional
Details: not given

| Compound | Efficacy |
| --- | --- |
| CC(=O)N1CC[C@@H](NC(=O)[C@@H](N)Cc2c(C)cc(O)cc2C)c2cc(CN3CCc4ccccc4C3)ccc21.O=C(O)C(F)(F)F | inactive |
| Cc1cc(O)cc(C)c1C[C@H](N)C(=O)N[C@@H]1CCN(S(C)(=O)=O)c2ccc(CN3CCc4ccccc4C3)cc21.O=C(O)C(F)(F)F | inactive |

Test system: not listed separately
Experiment: Lipophilicity, log P of the compound
Format: physicochemical
Details: octanol/water

| Compound | logP |
| --- | --- |
| CC(=O)N1CC[C@@H](NC(=O)[C@@H](N)Cc2c(C)cc(O)cc2C)c2cc(CN3CCc4ccccc4C3)ccc21.O=C(O)C(F)(F)F | 3.2 |
| Cc1cc(O)cc(C)c1C[C@H](N)C(=O)N[C@@H]1CCN(S(C)(=O)=O)c2ccc(CN3CCc4ccccc4C3)cc21.O=C(O)C(F)(F)F | 3.1 |

Organism: Rattus norvegicus
Experiment: Selectivity ratio of Ki for rat delta opioid receptor expressed in rat C6 cell membranes to Ki for rat mu opioid receptor expressed in rat C6 cell membranes
Format: cell-based
Details: not given
Method in brief: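 Competition binding against 0.2 nM [3H]-diprenorphine, using C6 membranes expressing rat MOR or rat DOR (20 μg protein/tube). Run in 50 mM Tris-HCl pH 7.4, 1 h at room temperature with shaking, then filtration and scintillation counting. Nonspecific binding with 10 μM naloxone.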

| Compound | Ratio Ki |
| --- | --- |
| CC(=O)N1CC[C@@H](NC(=O)[C@@H](N)Cc2c(C)cc(O)cc2C)c2cc(CN3CCc4ccccc4C3)ccc21.O=C(O)C(F)(F)F | 5 |
| Cc1cc(O)cc(C)c1C[C@H](N)C(=O)N[C@@H]1CCN(S(C)(=O)=O)c2ccc(CN3CCc4ccccc4C3)cc21.O=C(O)C(F)(F)F | 9 |

Test system: Mus musculus
Experiment: Antinociceptive activity in C57BL/6 mouse assessed as increase in latency to tail withdrawal by measuring time of action at 10 mg/kg, ip administered as bolus dose by warm water tail withdrawal assay
Format: functional
Details: not given
Method in brief: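 Male C57BL/6 mice; saline ip, baseline 30 min later, then single 10 mg/kg ip bolus in 5% DMSO/saline. Tail withdrawal in 50°C water (20 s cutoff) at 5, 15, 30 min and every 30 min until return to baseline; duration = time from dosing to baseline return, done only for fully active compounds.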

| Compound | Time [min] |
| --- | --- |
| CC(=O)N1CC[C@@H](NC(=O)[C@@H](N)Cc2c(C)cc(O)cc2C)c2cc(CN3CCc4ccccc4C3)ccc21.O=C(O)C(F)(F)F | 240 |
| Cc1cc(O)cc(C)c1C[C@H](N)C(=O)N[C@@H]1CCN(S(C)(=O)=O)c2ccc(CN3CCc4ccccc4C3)cc21.O=C(O)C(F)(F)F | 90 |

Target: T3, Kappa-type opioid receptor
Experiment: Agonist activity at human kappa opioid receptor expressed in CHO cell membranes assessed as stimulation of [35S]GTPgammaS binding measured after 1 hr
Format: functional
Details: read-out: EC50

| Compound | EC50 [nM] |
| --- | --- |
| CC(=O)N1CC[C@@H](NC(=O)[C@@H](N)Cc2c(C)cc(O)cc2C)c2cc(CN3CCc4ccccc4C3)ccc21.O=C(O)C(F)(F)F | 190 |
| Cc1cc(O)cc(C)c1C[C@H](N)C(=O)N[C@@H]1CCN(S(C)(=O)=O)c2ccc(CN3CCc4ccccc4C3)cc21.O=C(O)C(F)(F)F | 45 |

Target: T3, Kappa-type opioid receptor
Experiment: Displacement of [3H]diprenorphine from human kappa opioid receptor expressed in CHO cell membranes measured after 1 hr by liquid scintillation counting method
Details: not given
Method in brief: as §1

| Compound | Ki [nM] |
| --- | --- |
| CC(=O)N1CC[C@@H](NC(=O)[C@@H](N)Cc2c(C)cc(O)cc2C)c2cc(CN3CCc4ccccc4C3)ccc21.O=C(O)C(F)(F)F | 0.78 |
| Cc1cc(O)cc(C)c1C[C@H](N)C(=O)N[C@@H]1CCN(S(C)(=O)=O)c2ccc(CN3CCc4ccccc4C3)cc21.O=C(O)C(F)(F)F | 1.1 |
